Experimental data as given in ChEMBL document CHEMBL4354828, “Discovery of Taniborbactam (VNRX-5133): A Broad-Spectrum Serine- and Metallo-β-lactamase Inhibitor for Carbapenem-Resistant Bacterial Infections” (J Med Chem, 2020).
In brackets after ≈: the same amount, converted by molar mass.

Columns and labels:
[1] = test system: Pseudomonas aeruginosa; test: Inhibition of VIM-1/VIM-2/VIM-4/NDM-1 in Pseudomonas aeruginosa assessed as cefepime antibacterial activity at 4 ug/ml after 16 to 20 hrs by CLSI-based microbroth dilution method
Method in brief: (§1)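 Panel of 14 clinical isolates expressing class B VIM- or NDM-type MBLs: E. coli (4), E. cloacae (2), K. pneumoniae (4), P. aeruginosa (1), A. baumannii (3).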

[2] = test system: Pseudomonas aeruginosa; test: Inhibition of KPC-2/PDC-42 in Pseudomonas aeruginosa CDC-0356 assessed as meropenem antibacterial activity at 4 ug/ml after 16 to 20 hrs by CLSI-based microbroth dilution method (reference value: […] ug/ml)
[3] = test system: Klebsiella pneumoniae; test: Inhibition of VIM-1/VIM-2/VIM-4/NDM-1 in Klebsiella pneumoniae assessed as cefepime antibacterial activity at 4 ug/ml after 16 to 20 hrs by CLSI-based microbroth dilution method
[4] = test system: Escherichia coli; test: Inhibition of NDM-1/CMY-6/OXA-1 in Escherichia coli CDC-0055 assessed as meropenem antibacterial activity at 4 ug/ml after 16 to 20 hrs by CLSI-based microbroth dilution method (reference value: […] ug/ml)
[5] = test system: Escherichia coli; test: Inhibition of VIM-1/VIM-2/VIM-4/NDM-1 in Escherichia coli assessed as cefepime antibacterial activity at 4 ug/ml after 16 to 20 hrs by CLSI-based microbroth dilution method; method in brief: as §1
[6] = test system: Escherichia coli; test: Inhibition of NDM-1/CMY-6/OXA-1 in Escherichia coli CDC-0055 assessed as cefepime antibacterial activity at 8 ug/ml after 16 to 20 hrs by CLSI-based microbroth dilution method
Method in brief: (§2)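 MDR β-lactamase-producing Gram-negative clinical isolates. […] MIC was reported as the inhibitor concentration that restores the partner's antibacterial activity.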

[7] = Inhibition of bacterial VIM-2 using nitrocefin as substrate preincubated for 15 mins followed by susbtrate addition and measured after 10 mins by spectrophotometric method; design: species or system Bacteria
Method in brief: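 Purified β-lactamase inhibition. IC50 values are the average of duplicates unless otherwise indicated.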

[8] = Inhibition of bacterial CMY-2 using nitrocefin as substrate preincubated for 15 mins followed by susbtrate addition and measured after 10 mins by spectrophotometric method; design: species or system Bacteria
[9] = test system: Escherichia coli; test: Inhibition of TEM/CTX-M/SHV/Cephalosporinase in Escherichia coli EC1552 assessed as cefepime antibacterial activity at 4 ug/ml after 16 to 20 hrs by CLSI-based microbroth dilution method (reference value: […] ug/ml)
[10] = Inhibition of bacterial IMP-1 using nitrocefin as substrate preincubated for 15 mins followed by susbtrate addition and measured after 10 mins by spectrophotometric method; design: species or system Bacteria
[11] = Inhibition of bacterial OXA-48 using nitrocefin as substrate preincubated for 15 mins followed by susbtrate addition and measured after 10 mins by spectrophotometric method; design: species or system Bacteria
[12] = Inhibition of bacterial KPC-2 using imipenem as substrate preincubated for 15 mins followed by susbtrate addition and measured after 10 mins by spectrophotometric method; design: species or system Bacteria
[13] = test system: Pseudomonas aeruginosa; test: Inhibition of KPC-2/PDC-42 in Pseudomonas aeruginosa CDC-0356 assessed as cefepime antibacterial activity at 8 ug/ml after 16 to 20 hrs by CLSI-based microbroth dilution method (Rvb > […] ug/ml)
[14] = Inhibition of bacterial SHV-5 using cefotaxime as substrate preincubated for 15 mins followed by susbtrate addition and measured after 10 mins by spectrophotometric method; design: species or system Bacteria
[15] = test system: Escherichia coli; test: Inhibition of NDM in Escherichia coli CDC-0452 assessed as piperacillin antibacterial activity at 16 ug/ml after 16 to 20 hrs by CLSI-based microbroth dilution method (Rvb > […] ug/ml)
[16] = test system: Enterobacter cloacae; test: Inhibition of VIM-1/VIM-2/VIM-4/NDM-1 in Enterobacter cloacae assessed as cefepime antibacterial activity at 4 ug/ml after 16 to 20 hrs by CLSI-based microbroth dilution method; method in brief: as §1
[17] = test system: Pseudomonas aeruginosa; test: Inhibition of VIM in Pseudomonas aeruginosa CDC-0457 assessed as cefepime antibacterial activity at 8 ug/ml after 16 to 20 hrs by CLSI-based microbroth dilution method
[18] = test system: Pseudomonas aeruginosa; test: Inhibition of VIM in Pseudomonas aeruginosa CDC-0457 assessed as meropenem antibacterial activity at 4 ug/ml after 16 to 20 hrs by CLSI-based microbroth dilution method
[19] = Inhibition of bacterial CTX-M-15 using cefotaxime as substrate preincubated for 15 mins followed by susbtrate addition and measured after 10 mins by spectrophotometric method; design: species or system Bacteria
[20] = test system: Acinetobacter baumannii; test: Inhibition of VIM-1/VIM-2/VIM-4/NDM-1 in Acinetobacter baumannii assessed as cefepime antibacterial activity at 4 ug/ml after 16 to 20 hrs by CLSI-based microbroth dilution method; method in brief: as §1
[21] = test system: Pseudomonas aeruginosa; test: Inhibition of KPC-2/PDC-42 in Pseudomonas aeruginosa CDC-0356 assessed as piperacillin antibacterial activity at 16 ug/ml after 16 to 20 hrs by CLSI-based microbroth dilution method (Rvb > […] ug/ml)
[22] = test system: Escherichia coli; test: Inhibition of NDM in Escherichia coli CDC-0452 assessed as meropenem antibacterial activity at 4 ug/ml after 16 to 20 hrs by CLSI-based microbroth dilution method (reference value: […] ug/ml)
[23] = test system: Klebsiella pneumoniae ATCC BAA-1705; test: Inhibition of KPC-2 in Klebsiella pneumoniae ATCC BAA 1705 assessed as meropenem antibacterial activity at 4 ug/ml after 16 to 20 hrs by CLSI-based microbroth dilution method (reference value: […] ug/ml)
[24] = test system: Enterobacter cloacae; test: Inhibition of TEM/CTX-M/SHV/Cephalosporinase in Enterobacter cloacae CH23 assessed as cefepime antibacterial activity at 4 ug/ml after 16 to 20 hrs by CLSI-based microbroth dilution method (Rvb > […] ug/ml)
[25] = Inhibition of bacterial NDM-1 using cefepime as substrate preincubated for 15 mins followed by susbtrate addition and measured after 10 mins by spectrophotometric method; design: species or system Bacteria
[26] = test system: Klebsiella pneumoniae; test: Inhibition of TEM/CTX-M/SHV in Klebsiella pneumoniae 9032 assessed as cefepime antibacterial activity at 4 ug/ml after 16 to 20 hrs by CLSI-based microbroth dilution method (reference value: […] ug/ml)
[27] = test system: Escherichia coli; test: Inhibition of NDM-1/CMY-6/OXA-1 in Escherichia coli CDC-0055 assessed as piperacillin antibacterial activity at 16 ug/ml after 16 to 20 hrs by CLSI-based microbroth dilution method; method in brief: as §2

For C[C@]1(Cn2ccnn2)[C@H](C(=O)O)N2C(=O)C[C@H]2S1(=O)=O [TAZOBACTAM], the MIC50 [1] was > 32 µg/mL, the MIC90 [1] was > 32 µg/mL and the MIC [2] was > 16 µg/mL. For the same compound, the MIC50 [3] was > 32 µg/mL, the MIC90 [3] was > 32 µg/mL and the MIC [4] was > 16 µg/mL. The MIC50 [5] was > 32 µg/mL, the MIC90 [5] was > 32 µg/mL and the MIC [6] was > 16 µg/mL. The IC50 [7] was > 100000 nM, the IC50 [8] was 410 nM and the MIC [9] was 4 µg/mL (≈ 13.3 µM). For the same compound, the IC50 [10] was > 100000 nM, the IC50 [11] was 550 nM and the IC50 [12] was 1700 nM. For the same compound, the MIC [13] was > 16 µg/mL, the IC50 [14] was 15 nM and the MIC [15] was > 16 µg/mL. For the same compound, the MIC50 [16] was > 32 µg/mL, the MIC90 [16] was > 32 µg/mL and the MIC [17] was > 16 µg/mL. For the same compound, the MIC [18] was > 16 µg/mL, the IC50 [19] was 1 nM and the MIC50 [20] was > 32 µg/mL. The MIC90 [20] was > 32 µg/mL, the MIC [21] was > 16 µg/mL and the MIC [22] was > 16 µg/mL. For the same compound, the MIC [23] was 8 µg/mL (≈ 26.6 µM), the MIC [24] was > 16 µg/mL and the IC50 [25] was > 100000 nM. The MIC [26] was 4 µg/mL (≈ 13.3 µM) and the MIC [27] was > 16 µg/mL.
